Test results from ChEMBL document CHEMBL1125554, “Studies on pyridonecarboxylic acids. 1. Synthesis and antibacterial evaluation of 7-substituted-6-halo-4-oxo-4H-[1,3]thiazeto[3,2-a]quinoline-3-carboxylic acids” (J Med Chem, 1992).
≈ marks a conversion by molar mass, not a printed value.

Legend:
Assay type in all cases: functional
Escherichia coli = assay: In vitro antibacterial activity against Escherichia coli NIH JC-2
Outline: (§1)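 MIC (μg/mL) by 2-fold agar dilution on Sensitivity Test agar, following the Japan Society of Chemotherapy MIC Committee method. Inocula were about 10⁶ cfu/mL. Growth was read after 20 h incubation at 37 °C.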

Klebsiella pneumoniae = assay: In vitro antibacterial activity against Klebsiella pneumoniae K-1966; outline: as §1
Pseudomonas aeruginosa = assay: In vitro antibacterial activity against Pseudomonas aeruginosa E-2; outline: as §1
Shigella flexneri = assay: In vitro antibacterial activity against Shigella flexneri 2a EW-10; outline: as §1
Serratia marcescens = assay: In vitro antibacterial activity against Serratia marcescens IFO 3736; outline: as §1
Staphylococcus aureus = assay: In vitro antibacterial activity against Staphylococcus aureus 209P JC-1; outline: as §1
Micrococcus luteus = assay: In vitro antibacterial activity against Micrococcus luteus ATCC 9341; outline: as §1
[1] = Escherichia coli, read-out: MIC
[2] = Klebsiella pneumoniae, read-out: MIC
[3] = Pseudomonas aeruginosa, read-out: MIC
[4] = Shigella flexneri, read-out: MIC
[5] = Serratia marcescens, IFO 3736, read-out: MIC
[6] = Staphylococcus aureus, read-out: MIC
[7] = Micrococcus luteus, ATCC 9341, read-out: MIC

SMILES	MIC (Escherichia coli; [1])	MIC (Klebsiella pneumoniae; [2])	MIC (Pseudomonas aeruginosa; [3])	MIC (Shigella flexneri; [4])	MIC (Serratia marcescens; [5])	MIC (Staphylococcus aureus; [6])	MIC (Micrococcus luteus; [7])	MIC (Escherichia coli)	MIC (Klebsiella pneumoniae)	MIC (Pseudomonas aeruginosa)	MIC (Shigella flexneri)	MIC (Serratia marcescens)	MIC (Staphylococcus aureus)	MIC (Micrococcus luteus)
CC1Sc2c(C(=O)O)c(=O)c3cc(Cl)c(N4CCN(C)CC4)cc3n21 (configuration not stated)	0.1 µg/mL (≈ 0.263 µM)	0.025 µg/mL (≈ 0.0658 µM)	1.56 µg/mL (≈ 4.11 µM)	0.1 µg/mL (≈ 0.263 µM)	0.1 µg/mL (≈ 0.263 µM)	0.2 µg/mL (≈ 0.526 µM)	3.13 µg/mL (≈ 8.24 µM)	–	–	–	–	–	–	–
CC1Sc2c(C(=O)O)c(=O)c3cc(Cl)c(N4CCNCC4)cc3n21 (configuration not stated)	0.05 µg/mL (≈ 0.137 µM)	0.025 µg/mL (≈ 0.0683 µM)	1.56 µg/mL (≈ 4.26 µM)	0.0125 µg/mL (≈ 0.0342 µM)	0.1 µg/mL (≈ 0.273 µM)	0.1 µg/mL (≈ 0.273 µM)	1.56 µg/mL (≈ 4.26 µM)	–	–	–	–	–	–	–
CC1Sc2c(C(=O)O)c(=O)c3cc(F)c(N4CCNCC4)cc3n21 (stereo in doubt; 29l) [ULIFLOXACIN]	–	–	–	–	–	–	–	0.78 µg/mL (≈ 2.23 µM)	0.39 µg/mL (≈ 1.12 µM)	1.56 µg/mL (≈ 4.46 µM)	0.78 µg/mL (≈ 2.23 µM)	3.13 µg/mL (≈ 8.96 µM)	0.2 µg/mL (≈ 0.572 µM)	3.13 µg/mL (≈ 8.96 µM)
C=CCN1CCN(c2cc3c(cc2F)c(=O)c(C(=O)O)c2n3C(C)S2)CC1 (configuration not stated)	0.05 µg/mL (≈ 0.128 µM)	0.05 µg/mL (≈ 0.128 µM)	0.78 µg/mL (≈ 2 µM)	0.025 µg/mL (≈ 0.0642 µM)	0.19 µg/mL (≈ 0.488 µM)	0.05 µg/mL (≈ 0.128 µM)	1.56 µg/mL (≈ 4.01 µM)	–	–	–	–	–	–	–
CC(C)N1CCN(c2cc3c(cc2F)c(=O)c(C(=O)O)c2n3C(C)S2)CC1 (configuration not stated)	0.2 µg/mL (≈ 0.511 µM)	0.025 µg/mL (≈ 0.0639 µM)	1.56 µg/mL (≈ 3.99 µM)	0.025 µg/mL (≈ 0.0639 µM)	0.39 µg/mL (≈ 0.996 µM)	0.05 µg/mL (≈ 0.128 µM)	3.13 µg/mL (≈ 8 µM)	–	–	–	–	–	–	–
CC(=O)N1CCN(c2cc3c(cc2F)c(=O)c(C(=O)O)c2n3C(C)S2)CC1 (configuration not stated)	0.78 µg/mL (≈ 1.99 µM)	0.39 µg/mL (≈ 0.996 µM)	6.25 µg/mL (≈ 16 µM)	0.39 µg/mL (≈ 0.996 µM)	1.56 µg/mL (≈ 3.99 µM)	0.2 µg/mL (≈ 0.511 µM)	3.13 µg/mL (≈ 8 µM)	–	–	–	–	–	–	–
CC1Sc2c(C(=O)O)c(=O)c3cc(F)c(N4CCCC4)cc3n21 (configuration not stated)	0.2 µg/mL (≈ 0.598 µM)	0.1 µg/mL (≈ 0.299 µM)	0.39 µg/mL (≈ 1.17 µM)	0.1 µg/mL (≈ 0.299 µM)	0.78 µg/mL (≈ 2.33 µM)	0.05 µg/mL (≈ 0.15 µM)	0.78 µg/mL (≈ 2.33 µM)	–	–	–	–	–	–	–
CC1Sc2c(C(=O)O)c(=O)c3cc(F)c(N4CCN(CCO)CC4)cc3n21 (configuration not stated)	0.1 µg/mL (≈ 0.254 µM)	0.1 µg/mL (≈ 0.254 µM)	1.56 µg/mL (≈ 3.97 µM)	0.05 µg/mL (≈ 0.127 µM)	0.39 µg/mL (≈ 0.991 µM)	0.1 µg/mL (≈ 0.254 µM)	0.78 µg/mL (≈ 1.98 µM)	–	–	–	–	–	–	–
CC1Sc2c(C(=O)O)c(=O)c3cc(F)c(N4CCN(c5ccccc5)CC4)cc3n21 (configuration not stated)	> 100 µg/mL	> 100 µg/mL	> 100 µg/mL	> 100 µg/mL	> 100 µg/mL	3.13 µg/mL (≈ 7.36 µM)	12.5 µg/mL (≈ 29.4 µM)	–	–	–	–	–	–	–
CC1Sc2c(C(=O)O)c(=O)c3cc(F)c(-n4ccnc4)cc3n21 (configuration not stated)	0.2 µg/mL (≈ 0.604 µM)	0.1 µg/mL (≈ 0.302 µM)	3.13 µg/mL (≈ 9.45 µM)	0.1 µg/mL (≈ 0.302 µM)	0.78 µg/mL (≈ 2.35 µM)	0.39 µg/mL (≈ 1.18 µM)	6.25 µg/mL (≈ 18.9 µM)	–	–	–	–	–	–	–
CN1CCN(c2cc3c(cc2F)c(=O)c(C(=O)O)c2n3C(c3ccc(F)cc3F)S2)CC1 (configuration not stated)	0.39 µg/mL (≈ 0.845 µM)	0.78 µg/mL (≈ 1.69 µM)	3.13 µg/mL (≈ 6.78 µM)	0.78 µg/mL (≈ 1.69 µM)	12.5 µg/mL (≈ 27.1 µM)	1.56 µg/mL (≈ 3.38 µM)	6.25 µg/mL (≈ 13.5 µM)	–	–	–	–	–	–	–
CC1Sc2c(C(=O)O)c(=O)c3cc(F)c(N4CCOCC4)cc3n21 (configuration not stated)	0.1 µg/mL (≈ 0.285 µM)	0.1 µg/mL (≈ 0.285 µM)	0.39 µg/mL (≈ 1.11 µM)	0.1 µg/mL (≈ 0.285 µM)	0.39 µg/mL (≈ 1.11 µM)	0.1 µg/mL (≈ 0.285 µM)	1.56 µg/mL (≈ 4.45 µM)	–	–	–	–	–	–	–
O=C(O)c1c2n(c3cc(N4CCNCC4)c(F)cc3c1=O)C(c1ccc(F)cc1)S2 (configuration not stated)	0.025 µg/mL (≈ 0.0582 µM)	0.0125 µg/mL (≈ 0.0291 µM)	0.39 µg/mL (≈ 0.908 µM)	0.025 µg/mL (≈ 0.0582 µM)	0.39 µg/mL (≈ 0.908 µM)	0.2 µg/mL (≈ 0.466 µM)	1.56 µg/mL (≈ 3.63 µM)	–	–	–	–	–	–	–
CC1Sc2c(C(=O)O)c(=O)c3cc(F)c(N4CCCNCC4)cc3n21 (configuration not stated)	0.2 µg/mL (≈ 0.55 µM)	0.2 µg/mL (≈ 0.55 µM)	3.13 µg/mL (≈ 8.61 µM)	0.1 µg/mL (≈ 0.275 µM)	0.39 µg/mL (≈ 1.07 µM)	0.1 µg/mL (≈ 0.275 µM)	3.13 µg/mL (≈ 8.61 µM)	–	–	–	–	–	–	–
CN1CCN(c2cc3c(cc2F)c(=O)c(C(=O)O)c2n3C(c3ccccc3)S2)CC1 (configuration not stated)	0.2 µg/mL (≈ 0.47 µM)	0.2 µg/mL (≈ 0.47 µM)	1.56 µg/mL (≈ 3.67 µM)	0.2 µg/mL (≈ 0.47 µM)	0.39 µg/mL (≈ 0.917 µM)	0.39 µg/mL (≈ 0.917 µM)	6.25 µg/mL (≈ 14.7 µM)	–	–	–	–	–	–	–
CC1Sc2c(C(=O)O)c(=O)c3cc(F)c(N4CCNC(=O)C4)cc3n21 (configuration not stated)	0.39 µg/mL (≈ 1.07 µM)	0.2 µg/mL (≈ 0.55 µM)	6.25 µg/mL (≈ 17.2 µM)	0.1 µg/mL (≈ 0.275 µM)	3.13 µg/mL (≈ 8.61 µM)	0.39 µg/mL (≈ 1.07 µM)	3.13 µg/mL (≈ 8.61 µM)	–	–	–	–	–	–	–
CC1Sc2c(C(=O)O)c(=O)c3cc(F)c(N4CCN(Cc5ccc(N)cc5)CC4)cc3n21 (configuration not stated)	0.2 µg/mL (≈ 0.44 µM)	0.2 µg/mL (≈ 0.44 µM)	3.13 µg/mL (≈ 6.89 µM)	0.1 µg/mL (≈ 0.22 µM)	1.56 µg/mL (≈ 3.43 µM)	0.05 µg/mL (≈ 0.11 µM)	0.39 µg/mL (≈ 0.858 µM)	–	–	–	–	–	–	–
CN1CCN(c2cc3c(cc2Cl)c(=O)c(C(=O)O)c2n3CS2)CC1	0.2 µg/mL (≈ 0.547 µM)	0.2 µg/mL (≈ 0.547 µM)	1.56 µg/mL (≈ 4.26 µM)	0.1 µg/mL (≈ 0.273 µM)	0.39 µg/mL (≈ 1.07 µM)	0.2 µg/mL (≈ 0.547 µM)	6.25 µg/mL (≈ 17.1 µM)	–	–	–	–	–	–	–
O=C(O)c1c2n(c3cc(N4CCNCC4)c(Cl)cc3c1=O)CS2	0.39 µg/mL (≈ 1.11 µM)	0.2 µg/mL (≈ 0.568 µM)	6.25 µg/mL (≈ 17.8 µM)	0.1 µg/mL (≈ 0.284 µM)	0.2 µg/mL (≈ 0.568 µM)	0.2 µg/mL (≈ 0.568 µM)	6.25 µg/mL (≈ 17.8 µM)	–	–	–	–	–	–	–
Cl.O.O=C(O)c1c2n(c3cc(N4CCNCC4)c(F)cc3c1=O)CS2	0.1 µg/mL	0.05 µg/mL	0.78 µg/mL	0.025 µg/mL	0.1 µg/mL	0.05 µg/mL	25 µg/mL	–	–	–	–	–	–	–
CCC1Sc2c(C(=O)O)c(=O)c3cc(F)c(N4CCN(C)CC4)cc3n21 (configuration not stated)	–	–	–	–	0.78 µg/mL (≈ 2.07 µM)	0.2 µg/mL (≈ 0.53 µM)	–	–	–	–	–	–	–	–
